Activity calls are given as the source filed them. The rule behind the calls is not given here.
How the values were obtained:
HeLa [1] = test: Inhibition of IDO1 expression in hIFNgamma-stimulated human HeLa cells at 0.5 uM measured after 24 hrs by western blot assay; assay type: functional
Procedure, shortened: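 HeLa cells were treated 24 h at 37 °C and lysed in buffer containing PMSF. Protein quantified by BCA, equal amounts separated by SDS-PAGE and transferred to nitrocellulose. Blocked in 5% milk, primary antibodies overnight at 4 °C, peroxidase secondary 2 h at 25 °C. Detection by chemiluminescence, β-actin as loading control.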

A549 = test: Anticancer activity against human A549 cells assessed as inhibition of cell proliferation measured after 72 hrs by MTT assay; assay type: functional, cell-based; settings: A549, 72 h
Procedure, shortened: (§1)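 Cells (A549, PC-3, HeLa, HUVEC) grown in DMEM with 10% FBS at 37 °C, 5% CO₂. Seeded at 5 × 10⁴ cells/well and allowed 24 h to attach, then exposed 72 h to a concentration series from DMSO stocks. MTT was added for 4 h and formazan dissolved in DMSO, read at 490 nm. Survival taken relative to untreated control. IC50 by Bliss method, three repeats.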

PC-3 = test: Anticancer activity against human PC3 cells assessed as inhibition of cell proliferation measured after 72 hrs by MTT assay; assay type: functional, cell-based; settings: PC-3, 72 h; procedure, shortened: as §1
[2] = Antitumor immunity against IFN-gamma stimulated human HeLa cells co-cultured with PHA-M-stimulated human PBMC cells assessed as induction of CD3+ T cell proliferation at 0.1 uM preincubated for 2 days measured after co-culturing with PBMC for 6 days by flow cytometry (reference value: 6 to 6.2%); assay type: functional; settings: time 8 day
HUVEC = test: Cytotoxicity against HUVEC cells assessed as inhibition of cell proliferation measured after 72 hrs by MTT assay; assay type: cell-based; settings: Homo sapiens; procedure, shortened: as §1
HeLa [3] = test: Inhibition of IDO1 expression in hIFNgamma-stimulated human HeLa cells assessed as decrease in kynurenine production at 0.1 uM measured after 48 hrs by reverse-phase HPLC analysis; assay type: functional
Procedure, shortened: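 HeLa cells were given fresh L-tryptophan-containing medium with hIFN-γ (25 ng/mL) plus compound for 48 h. Collected cells were treated with 20% trichloroacetic acid and centrifuged. Supernatant analysed by reversed-phase HPLC (ODS column, acetonitrile/water, 1.0 mL/min, […]).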

HeLa [4] = test: Anticancer activity against human HeLa cells assessed as inhibition of cell proliferation measured after 72 hrs by MTT assay; assay type: functional, cell-based; procedure, shortened: as §1

| SMILES | IC50 (A549) | IC50 (PC-3) | IC50 (HeLa [4]) | inhibition (HeLa [1]) | Activity [2] | IC50 (HUVEC) | inhibition (HeLa [3]) |
| --- | --- | --- | --- | --- | --- | --- | --- |
| Cn1cc(C[C@@H](N)C(=O)O)c2ccccc21 [INDOXIMOD] | > 100000 nM | > 100000 nM | > 100000 nM | Active | 17.8% | > 100000 nM | Active |
| COc1ccc(/C=C/C(=O)c2cc(OC)c(OC)c(OC)c2)cc1OC(=O)c1cccc(Cn2cc(CCOC(=O)CCC(=O)n3cc(C4CC(=O)NC4=O)c4cc(F)ccc43)nn2)c1 (centres undefined) | 970 nM | 1560 nM | 490 nM | – | – | 7190 nM | – |
| COc1ccc(/C=C/C(=O)c2cc(OC)c(OC)c(OC)c2)cc1OC(=O)c1cccc(Cn2cc(CCOC(=O)[C@H](N)Cc3cn(C)c4ccccc34)nn2)c1 | 710 nM | 620 nM | 480 nM | – | – | 3730 nM | – |

Stronger by IC50 (A549), values ahead:

| IC50 (A549) | IC50 (PC-3) | IC50 (HeLa [4]) | SMILES | inhibition (HeLa [1]) | Activity [2] | IC50 (HUVEC) | inhibition (HeLa [3]) |
| --- | --- | --- | --- | --- | --- | --- | --- |
| 450 nM | 620 nM | 270 nM | COc1ccc(/C=C\c2cc(OC)c(OC)c(OC)c2)cc1OC(=O)CCC(=O)n1cc(C2CC(=O)NC2=O)c2cc(F)ccc21 (centres undefined) | – | – | 2270 nM | – |
| 680 nM | 720 nM | 430 nM | COc1ccc(/C=C\c2cc(OC)c(OC)c(OC)c2)cc1OC(=O)[C@H](N)Cc1cn(C)c2ccccc12 | Active | – | 2530 nM | – |
